Screens: PubChem, several laboratories
CSN deneddyl inh: CSN deneddylation inhibition. Q92905. Purified CSN, SCF-Nedd8-OG deneddylation, fluorescence polarization. inhibition, % at 12.5 µM. 360,000 compounds, 0.38% hits. AID 651999;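 active = pattern-corrected inhibition above about 35%, with an unprinted fluorescence ratio check between 0.5 and 1.5, limit read from the data, passing the limit was not always enough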
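Assay system: purified human Csn5 enzyme expressed in HEK293T cells; Input: 0.24 nM Csn5 enzyme, final concentration; Reagent: 10 nM SCFSkp2-Nedd8OG; Compound dosing: 12.5 µM single point; Times: reaction 90 min, room temperature; Technique: fluorescence polarization readout.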
Rpn11 block: inhibitors of human proteasome Rpn11; O00487; human 26S proteasome, Ub4-pepOG fluorescence polarization; 20S core pre-blocked with epoxomicin; inhibition, % at 20 µM; 360,000 compounds, 0.59% hits; AID 588493;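 active = inhibition at 20 µM, scaled to each plate's controls, above about 33%, limit read from the data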
TPT1 inh: inhibitors of Candida albicans tRNA 2'-phosphotransferase TPT1; AID 1962; 300,000 compounds, 0.81% hits; inhibition, % at 5 µM; recombinant caTPT1, FP RNA substrate dephosphorylation;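 active = inhibition above the mean of all tested compounds plus 3 SD, set per screening campaign, cut at about 24% in these data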
HNF4A DNA FP: change in binding of human HNF4 alpha to DNA. P41235. HNF4a-FITC DNA binding, fluorescence polarization, 1 h. activity change, % at 10 µM. 360,000 compounds, 0.3% hits; in the data active = activity change above about 30%, passing the limit was not always enough
TPT1 inh confirm: confirmation of Candida albicans TPT1 inhibitors; shares compounds with TPT1 inh; recombinant caTPT1, fluorescence polarization, RNase T1 coupled; inhibition, % at 5 µM; 2,400 compounds, 74% hits;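 active = inhibition above the primary screen limit, the mean inhibition of all tested compounds plus 3 SD, cut at about 25% in these data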
RNase T1 inh: blocks Aspergillus oryzae RNase T1, a TPT1 counter-screen; shares compounds with TPT1 inh; RNase T1 cleavage, fluorescence polarization, 1536-well; inhibition, % at 5 µM; 2,400 compounds, 83% hits;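 active = inhibition above the solvent-only control well mean plus 3 SD, limit set per screening run, cut at about 23% in these data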;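 note: inhibitors block cleavage so intact labeled substrate keeps polarization high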
Rpn11 inh conf: confirmation of human proteasome Rpn11 inhibitors. shares compounds with Rpn11 block. purified human 26S proteasome, Ub4-pepOG fluorescence polarization; proteasome pretreated with epoxomicin. inhibition, % at 20 µM. 1,900 compounds, 29% hits. AID 602318
MMP-2 counter-1: blocks human MMP-2, flagging nonselective RPN11 hits; inhibition, % at 20 µM; 1,900 compounds, 4% hits; shares compounds with Rpn11 block; recombinant MMP-2, FRET peptide cleavage fluorescence;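 note: human MMP-2 activated beforehand with APMA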
Thrombin inh: counter-screen for RPN11 inhibitors: inhibition of bovine thrombin. shares compounds with Rpn11 block. 1,900 compounds, 13% hits. inhibition, % at 20 µM. bovine thrombin cleavage of Ub4-pepOG, fluorescence polarization;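 active = mean inhibition at least 40% at 20 µM, or signal 3 deviations below plate average, so some actives read negative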
CSN deneddyl val: Csn5 (human) deneddylation inhibition, single-concentration validation. shares compounds with CSN deneddyl inh. Csn5 deneddylation of SCF-Nedd8OG, fluorescence polarization, 90 min. inhibition, % at 16.6 µM. 540 compounds, 62% hits. AID 720654; in the data active = inhibition above about 50%
MMP-2 counter-2: blocks human MMP-2 in a CSN deneddylation counter-screen; shares compounds with CSN deneddyl inh; recombinant MMP-2, FRET substrate fluorescence, 60 min; inhibition, % at 16.6 µM; 540 compounds, 33% hits;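 active = corrected plate-normalized z-score of 5 or more, or -5 or less, or inhibition of 15% or more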
Thrombin counter: counter-screen for CSN deneddylation inhibitors: bovine thrombin inhibition | shares compounds with CSN deneddyl inh | bovine thrombin cleavage of Ub4-pepOG, fluorescence polarization | inhibition, % at 16.6 µM | 540 compounds, 49% hits;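 active = inhibition at or above a set limit, with a fluorescence interference ratio between 0.5 and a set maximum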
Numbers stand for hits; . = inactive; / = no result given. Most compounds without a hit are left out; they make up all but 1.5% or so of the library. Cut-off read from the data, not from the text of the source, unless noted: active = inhibition above about 40%; inactive = the rest.

SMILES	CSN deneddyl inh	Rpn11 block	TPT1 inh	HNF4A DNA FP	TPT1 inh confirm	RNase T1 inh	CSN deneddyl val	MMP-2 counter-2	Thrombin counter	others
CCc1ccc(Nc2n[n+](-c3ccccc3)c(-c3ccc(N(CC)CC)cc3)s2)cc1	91	/	105	.	115	112	.	-79	.
Cc1cccc(COc2ccc(S(=O)(=O)N3CCOCC3)cc2[N+](=O)[O-])c1	.	.	/	.	/	/	/	/	/
O=C(CSc1nc(-c2ccccc2)nc2c1Cc1ccccc1O2)Nc1ccccc1	/	/	.	/	/	/	/	/	/
COC(=O)[C@@]1(Cc2ccc(OC)cc2)[C@H]2c3cc(C(=O)N4CCCC4)n(Cc4cc(C)n(C)n4)c3C[C@H]2CN1C(=O)c1ccccc1	.	/	/	.	/	/	/	/	/
COC1=C/C(=C/c2c(N)n3cc(C)sc3nc2=O)C=CC1=O	78	/	81	66	127	128	66	.	62
O=C(CSc1nc2ccccc2c(=O)[nH]1)N1CCN(S(=O)(=O)c2ccccc2)CC1	.	.	.	.	/	/	/	/	/
CCN(CC)c1ccc(-c2sc(Nc3ccccc3)n[n+]2-c2ccc(F)cc2)cc1	65	/	95	.	120	117	146	.	.
Cc1occc1C(=O)/C(C#N)=C/c1ccc(O)c(Br)c1	40	143	113	.	169	161	.	.	57	Rpn11 inh conf=116;MMP-2 counter-1=.;Thrombin inh=101
O=C(N/N=C\c1c(O)ccc2ccccc12)c1ccc(S(=O)(=O)N2CCCCC2)cc1	96	/	96	71	100	101	176	-44	.
CCc1c(O)nc(SCC(=O)Nc2ccc(Br)cc2)n(-c2ccc(C)cc2)c1=O	.	.	.	.	/	/	/	/	/
CC1(NC(=O)CSc2nnc(-c3c[nH]c4ccccc34)n2C2CC2)CCS(=O)(=O)C1 (centres undefined)	.	.	/	.	/	/	/	/	/
Cc1c(N2C(=O)/C(=C\c3ccc(N(C)C)cc3)N(C)C2=S)c(=O)n(-c2ccccc2)n1C	75	/	150	44	132	133	85	.	68
CC1(C)CC(NC(=O)C2CCN(S(=O)(=O)c3ccc(Cl)c(C(F)(F)F)c3)CC2)CC(C)(C)N1	.	.	/	.	/	/	/	/	/
S=C(NCC1CCCO1)N1CCc2ccccc2C1 (centres undefined)	.	.	.	.	/	/	/	/	/
O=[N+]([O-])c1ccc(O)c(N=Cc2sc3ccccc3c2O)c1	44	109	42	.	38	53	102	.	51	Rpn11 inh conf=42;MMP-2 counter-1=.;Thrombin inh=.
O=C(O)CC(C(=O)O)N1C(=O)/C(=C/c2ccc(-c3nc4ccccc4s3)o2)SC1=S (centres undefined)	47	71	91	.	109	114	82	.	83
O=C(O)CCCN1C(=O)/C(=C/C=C/c2ccco2)SC1=S	40	/	84	.	37	38	.	44	22
CCOc1ccc(C(c2c(C)[nH][nH]c2=O)c2c(C)[nH][nH]c2=O)cc1OC	.	.	.	.	/	/	/	/	/
N#C/C(=C\c1ccc(O)cc1)c1nc2ccccc2o1	48	/	102	57	114	116	114	.	39
COC/C=C/C1=CC2=CC(=O)C(C)(OC(=O)c3cnc4ccccc4n3)C(=O)C2=CN1C1CCCC1 (centres undefined)	/	/	.	/	/	/	/	/	/
C#CCOCCOCCOCCNc1nc(N2CCN(C(=O)CCCCCCCCCCNC(=O)[C@H](CO)n3cc(CCCSC)nn3)CC2)nc(N2CCN(C(=O)CCCCCCCCCCNC(=O)[C@H](CCCCN)n3cc(C[C@@H](C)CC)nn3)CC2)n1	/	/	.	/	/	/	/	/	/
CC(C)CC[n+]1ccccc1/C=C/c1ccc(N(C)C)cc1	38	/	44	55	49	58	88	-58	.
CC1=Nc2ccccc2/C1=C/c1c(C)[nH]c2ccccc12	.	.	/	.	/	/	/	/	/
